MC4R antagonist: blocks human MC4R cAMP signaling | P32245 | MC4R-expressing cells, MTII-stimulated cAMP, LANCE TR-FRET | inhibition, % at 6.5 µM | 360,000 compounds, 0.48% hits;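 active = inhibition above its plate's cutoff, the mean of tested wells on that plate plus 3 SD, cut at about 29% in these data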
Target sequence (P32245 whole entry, looked up): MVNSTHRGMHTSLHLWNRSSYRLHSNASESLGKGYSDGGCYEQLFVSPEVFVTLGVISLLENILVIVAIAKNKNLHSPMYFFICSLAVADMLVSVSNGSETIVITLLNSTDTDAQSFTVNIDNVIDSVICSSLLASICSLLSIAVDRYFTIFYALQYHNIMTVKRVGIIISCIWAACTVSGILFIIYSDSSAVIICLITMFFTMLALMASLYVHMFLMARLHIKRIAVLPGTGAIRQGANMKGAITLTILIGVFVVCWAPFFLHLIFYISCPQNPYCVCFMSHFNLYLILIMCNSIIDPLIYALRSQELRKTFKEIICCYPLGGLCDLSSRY
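system = U2OS cells with stable human MC4R expression | also added = Melanotan II challenge after compound preincubation | dosing = one concentration, 6.5 µM nominal | incubation = compound 30 min, challenge 1 h, detection 1 h | measured by = TR-FRET with Eu-cAMP and labeled anti-cAMP, 671 nm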
TLR4-MyD88 BLA: inhibitors of human TLR4-MyD88 binding; HeLa CL3-4 TLR4/MyD88 BLA complementation, FRET ratio; AID 861; O00206+Q99836; 200,000 compounds, 0.18% hits; inhibition, % at 8.4 µM; in the data active = inhibition above about 25%
NTR1 ag: NTR1 (human) agonism. P30989. NTR1-U2OS beta-arrestin-GFP spot imaging, agonist mode. AID 493036. 330,000 compounds, 0.17% hits. activation, % at 20 µM;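 active = activation at or above 40% of the spot to cytoplasm intensity ratio, with at least 20 cells analyzed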
Target sequence (P30989 whole entry, looked up): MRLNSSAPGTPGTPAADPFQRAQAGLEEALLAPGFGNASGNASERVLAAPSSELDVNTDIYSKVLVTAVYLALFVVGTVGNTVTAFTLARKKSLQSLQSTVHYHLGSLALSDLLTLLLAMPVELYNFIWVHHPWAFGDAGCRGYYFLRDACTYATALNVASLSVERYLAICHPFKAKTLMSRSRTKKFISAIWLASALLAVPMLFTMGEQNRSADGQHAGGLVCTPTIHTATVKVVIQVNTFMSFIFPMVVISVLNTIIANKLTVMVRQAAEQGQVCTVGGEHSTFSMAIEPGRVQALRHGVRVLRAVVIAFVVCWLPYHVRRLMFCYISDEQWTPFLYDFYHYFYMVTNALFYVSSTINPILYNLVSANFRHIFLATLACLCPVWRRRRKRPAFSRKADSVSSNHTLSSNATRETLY
MC4R barr agon: activates human MC4R beta-arrestin recruitment; P32245; 360,000 compounds, 0.98% hits; activation, % at 8.9 µM; U2OS MC4R beta-arrestin complementation, luminescence; percent of melanotan II response, DMSO zero;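 active = activation above a per-plate cutoff, the mean activation of sample wells on that plate plus 3 SD, cut at about 8% in these data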
TLR9-MyD88 inh: inhibitors of human TLR9-MyD88 binding | CHO BLA complementation TLR9-MyD88, CCF4 FRET ratio | inhibition, % at 4.98 µM | Q9NR96+Q99836 | 340,000 compounds, 0.21% hits;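 active = inhibition above the mean over all tested compounds plus 3 SD, cut at about 21% in these data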
NOD2-RIPK2 inh: blocks binding of human NOD2 to RIPK2; AID 624267; CHO BLA complementation NOD2-RIPK2, CCF4 ratio; inhibition, % at 4.98 µM; 360,000 compounds, 0.38% hits; in the data active = inhibition above about 21%
TLR9-MyD88 cf: confirmation of human TLR9-MyD88 binding inhibitors. shares compounds with TLR9-MyD88 inh. CHO TLR9/MyD88 BLA complementation, CCF4 FRET ratio. inhibition, % at 4.98 µM. 680 compounds, 51% hits;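 active = mean inhibition across three repeats above about 21% taken from the earlier screen, limit read from the data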;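 note: blue over green emission ratio reports constitutive TLR9 MyD88 association via BLA complementation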
BLA counter-1: non-selective beta-lactamase inhibitors in TLR9-MyD88 counter-screen. CHO-BLA cells, CCF4 FRET ratio, BLA reporter. shares compounds with TLR9-MyD88 inh. 680 compounds, 7% hits. AID 540251. inhibition, % at 4.98 µM;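 active = mean inhibition above a 50% cutoff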;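 note: counterscreen of TLR9-MyD88 hits on CMV-driven BLA in CHO-K1 cells; higher means less blue over green ratio so more BLA blockade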
TLR9 CHO tox: CHO cell toxicity counter-screen for TLR9-MyD88 inhibitors. inhibition, % at 4.98 µM. shares compounds with TLR9-MyD88 inh. AID 588336. 680 compounds, 39% hits. TLR9-MyD88 CHO cells cytotoxicity, luminescence; in the data active = inhibition above about 11%
cAMP nonselect: counter-screen for MC4R antagonists: nonselective cAMP signaling inhibitors; 1,600 compounds, 26% hits; inhibition, % at 6.5 µM; parental U2OS, forskolin cAMP, LANCE TR-FRET; shares compounds with MC4R antagonist; AID 602193;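 active = mean inhibition over triplicates above the low-control well mean plus 3 SD, set per campaign, cut at about 13% in these data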;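 note: signal is single emission at 671 nm which falls as cellular cAMP rises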
MC4R antag conf: human MC4R cAMP antagonism confirmation; shares compounds with MC4R antagonist; MC4R-expressing cells, MTII-stimulated cAMP, TR-FRET; inhibition, % at 6.5 µM; 1,600 compounds, 27% hits; AID 602195; in the data active = inhibition above about 29%
MC4R barr conf: human MC4R beta-arrestin agonism confirmation | 2,400 compounds, 31% hits | shares compounds with MC4R barr agon | activation, % at 8.9 µM | U2OS MC4R beta-arrestin recruitment, luminescence; scaled DMSO 0%, Melanotan II 100%;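 active = mean activation across replicates above the hit cutoff set in the earlier primary screen, cut at about 8% in these data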
MOR-DOR barr ag: counter-screen for MC4R agonists: agonists of mu-delta opioid heterodimer | U2OS PathHunter beta-arrestin, beta-gal luminescence; percent of deltorphin B response, DMSO zero | AID 602194 | activation, % at 9.2 µM | shares compounds with MC4R barr agon | 2,400 compounds, 5.8% hits;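 active = mean activation across replicates exceeds the hit threshold derived in the earlier primary screen, cut at about 18% in these data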
NOD2 RIPK2 conf: confirmation of human NOD2-RIPK2 interaction inhibitors; shares compounds with NOD2-RIPK2 inh; CHO cells, NOD2-RIPK2 BLA complementation, CCF4 FRET; inhibition, % at 4.98 µM; 1,200 compounds, 70% hits;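 active = mean inhibition across replicates above a set limit taken from the earlier primary screen, cut at about 21% in these data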
BLA counter-2: counter-screen for NOD2-RIPK2 interaction inhibitors: BLA reporter. shares compounds with NOD2-RIPK2 inh. CHO BLA reporter, CCF4 FRET ratio, counterscreen. inhibition, % at 4.98 µM. 1,200 compounds, 57% hits;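 active = mean inhibition above the low-control mean inhibition plus three low-control SD, cut at about 11% in these data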
Each line names hits and unclear results; the compound was inactive in the other large screens (follow-up assays come after a bar, where shown). Most compounds without a hit are left out; they make up all but 1.9% or so of the library.

CCOC(=O)C1=C(C)Nc2sc(C(=O)c3ccc(OC)cc3)c(N)c2C1c1ccc(C(=O)OC)cc1 (stereo not drawn)	TLR9-MyD88 inh 44, NOD2-RIPK2 inh 39 | TLR9-MyD88 cf inactive | BLA counter-1 inactive | TLR9 CHO tox inactive | NOD2 RIPK2 conf inactive | BLA counter-2 20
Cc1noc(C)c1-c1nnc(-c2ccc(C(F)(F)F)cc2)o1	none (no result: TLR4-MyD88 BLA)
C=CCn1c(SCC(=O)Nc2nncs2)nnc1-c1ccco1	none (no result: TLR4-MyD88 BLA)
CCCNC(=O)c1nnsc1S(=O)c1ccc(Cl)cc1 (stereo not drawn)	TLR9-MyD88 inh 48, NOD2-RIPK2 inh 80 | TLR9-MyD88 cf 49 | BLA counter-1 inactive | TLR9 CHO tox 100 | NOD2 RIPK2 conf 85 | BLA counter-2 25
O=C1OCCN1C(=O)[C@H]1[C@H](c2ccc(Cl)cc2)C(c2ccccc2)=NN1c1ccccc1	none (no result: TLR4-MyD88 BLA)
COc1cccc(NC(=O)c2nc(S(C)(=O)=O)ncc2Cl)c1	TLR9-MyD88 inh 45, NOD2-RIPK2 inh 74 (no result: TLR4-MyD88 BLA) | TLR9-MyD88 cf 42 | BLA counter-1 inactive | TLR9 CHO tox 100 | NOD2 RIPK2 conf 67 | BLA counter-2 32
Cc1cc(NC(=O)CN2C(=O)/C(=C/c3ccccc3F)SC2=S)no1	none (no result: TLR4-MyD88 BLA)
CC(=O)C1CCC2C3CC(C)=C4CC(O)CCC4(C)C3CCC12C (stereo not drawn)	none (no result: TLR4-MyD88 BLA, NTR1 ag)
COc1cc(/C=C/C(=O)/C=C(O)/C=C/c2ccc(O)c(OC)c2)ccc1O	MC4R barr agon 12, TLR9-MyD88 inh 28, NOD2-RIPK2 inh 54 (no result: TLR4-MyD88 BLA) | TLR9-MyD88 cf 30 | BLA counter-1 inactive | TLR9 CHO tox inactive | MC4R barr conf 12 | MOR-DOR barr ag inactive | NOD2 RIPK2 conf 55 | BLA counter-2 57
CC(=O)Oc1ccc2cc(-c3nc4ccccc4n3C)c(=O)oc2c1	TLR9-MyD88 inh 22, NOD2-RIPK2 inh 39 | TLR9-MyD88 cf inactive | BLA counter-1 inactive | TLR9 CHO tox inactive | NOD2 RIPK2 conf 38 | BLA counter-2 59
O=[N+]([O-])c1cc(-c2nc(-c3ccncc3)no2)cc([N+](=O)[O-])c1	none
CN(C)c1ccc(/C=C/c2ccc3ccccc3n2)cc1	TLR9-MyD88 inh 28, NOD2-RIPK2 inh 46 (no result: TLR4-MyD88 BLA, NTR1 ag) | TLR9-MyD88 cf 38 | BLA counter-1 53 | TLR9 CHO tox 53 | NOD2 RIPK2 conf 58 | BLA counter-2 71
CC(=O)Nc1nnc(SCC(=O)NC2CC2)s1	none (no result: TLR4-MyD88 BLA)
COc1ccc(C(=O)COC(=O)c2nn(C)cc2Cl)cc1	none (no result: TLR4-MyD88 BLA)
CC(C)CNC(=O)COC(=O)c1c2c(nc3ccccc13)/C(=C\c1cccs1)CC2	MC4R antagonist 29, TLR9-MyD88 inh 30, NOD2-RIPK2 inh 47 (no result: TLR4-MyD88 BLA, NTR1 ag) | TLR9-MyD88 cf 46 | BLA counter-1 54 | TLR9 CHO tox 12 | cAMP nonselect inactive | MC4R antag conf inactive | NOD2 RIPK2 conf 70 | BLA counter-2 77
C=CCN(c1ccccc1)S(=O)(=O)c1cccc(C(=O)NCC(c2cccs2)N2CCOCC2)c1 (stereo not drawn)	none (no result: TLR4-MyD88 BLA)
CN(c1ccccc1)S(=O)(=O)c1ccc(NC(=O)c2nc(S(C)(=O)=O)ncc2Cl)cc1	MC4R antagonist 57, TLR9-MyD88 inh 58, NOD2-RIPK2 inh 100 (no result: TLR4-MyD88 BLA) | TLR9-MyD88 cf 52 | BLA counter-1 inactive | TLR9 CHO tox 103 | cAMP nonselect 26 | MC4R antag conf 36 | NOD2 RIPK2 conf 93 | BLA counter-2 51
CCn1c(CCCOc2ccc(Cl)cc2Cl)n[nH]c1=S	none
O=[N+]([O-])c1ccc(N2N=C(c3ccccc3)CC2c2ccccc2O)cc1 (stereo not drawn)	TLR9-MyD88 inh 40, NOD2-RIPK2 inh 39 (no result: TLR4-MyD88 BLA) | TLR9-MyD88 cf 33 | BLA counter-1 inactive | TLR9 CHO tox inactive | NOD2 RIPK2 conf 51 | BLA counter-2 65
CCCCCCSc1cc(-c2nc3cnccn3c2NCCCC)ccc1OC	TLR9-MyD88 inh 41, NOD2-RIPK2 inh 44 (no result: TLR4-MyD88 BLA) | TLR9-MyD88 cf 26 | BLA counter-1 inactive | TLR9 CHO tox 14 | NOD2 RIPK2 conf 40 | BLA counter-2 52
CO[C@H]1O[C@H](C)[C@@H](O)C[C@H]1NC(=O)OCc1ccccc1	none (no result: TLR4-MyD88 BLA)
CC(=O)OCCNc1cc(Sc2nc3ccccc3[nH]2)c2nonc2c1[N+](=O)[O-]	TLR9-MyD88 inh 56, NOD2-RIPK2 inh 89 (no result: NTR1 ag) | TLR9-MyD88 cf 60 | BLA counter-1 inactive | TLR9 CHO tox 99 | NOD2 RIPK2 conf 90 | BLA counter-2 38
O=C(O)CCN1C(=O)c2ccccc2C1=O	none
CCN(CC)c1ccc(/C=C/c2cc(-c3ccccc3)c3ccccc3n2)cc1	TLR9-MyD88 inh 55, NOD2-RIPK2 inh 69 (no result: TLR4-MyD88 BLA, NTR1 ag) | TLR9-MyD88 cf 70 | BLA counter-1 80 | TLR9 CHO tox inactive | NOD2 RIPK2 conf 80 | BLA counter-2 86
Cc1ccnc(NC(=O)C2CCN(S(=O)(=O)c3ccc(Cl)c(C(F)(F)F)c3)CC2)c1	none (no result: TLR4-MyD88 BLA)
N#Cc1c(-n2ccnc2)cccc1-n1ccnc1	none
NS(=O)(=O)c1ccc(N2N=C(c3ccccc3)CC2c2ccccc2Br)cc1 (stereo not drawn)	none (no result: TLR4-MyD88 BLA)

Bioassay records (PubChem BioAssay)
